# Results taken from ChEMBL document CHEMBL1142702, “Dynamic receptor-based pharmacophore model development and its application in designing novel HIV-1 integrase inhibitors” (J Med Chem, 2005).
# Tests used:
# [1] = biological target: T1, Human immunodeficiency virus type 1 integrase (Human immunodeficiency virus 1, UniProt Q7ZJM1); test: Concentration to inhibit 3' processing of wild type Human immuno deficiency virus-1 integrase
# Method in brief: (§1)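 Recombinant wild-type IN, 200 nM final, preincubated with inhibitor at 30 °C for 30 min. 20 nM 5′-32P-labeled 21-mer duplex substrate then added for 1 h. Quenched with formamide loading dye. 19-mer or strand-transfer product fraction gave percent inhibition. IC50 from log concentration versus percent inhibition.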
# [2] = biological target: T1, Human immunodeficiency virus type 1 integrase; test: Concentration to inhibit strand transfer of wild type Human immuno deficiency virus-1 integrase; method in brief: as §1
# [3] = biological target: T1, Human immunodeficiency virus type 1 integrase; test: Concentration to inhibit 3' processing of wild type Human immunodeficiency virus-1 integrase; method in brief: as §1
# [4] = biological target: T1, Human immunodeficiency virus type 1 integrase; test: Concentration to inhibit strand transfer of wild type Human immunodeficiency virus-1 integrase; method in brief: as §1
# [5] = biological target: T1, Human immunodeficiency virus type 1 integrase; test: Concentration to inhibit 3' processing of soluble mutant (F185K, C280S) of wild type Human immunodeficiency virus-1 integrase
# Method in brief: (§2)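 Integrase (200 nM final) is preincubated with inhibitor for 30 min at 30 °C in buffer with MOPS pH 7.2, HEPES pH 7.5, 7.5 mM MnCl2, 50 mM NaCl, BSA, DTT, 2-mercaptoethanol, glycerol, EDTA and 10% DMSO. Then 20 nM 5′-32P-labelled 21-mer duplex substrate is added for 1 h, and the reaction is quenched with formamide/EDTA dye. The fraction converted to 19-mer (3′-processing) or to strand-transfer products gives percent inhibition, and IC50 comes from log concentration versus percent inhibition.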
# [6] = biological target: T1, Human immunodeficiency virus type 1 integrase; test: Concentration to inhibit strand transfer of soluble mutant (F185K, C280S) of wild type Human immunodeficiency virus-1 integrase; method in brief: as §2
Structure (SMILES),IC50 [1],IC50 [2],IC50 [3],IC50 [4],IC50 [5],IC50 [6]
O=C(c1ccccc1)c1ccc(OCC(O)COc2ccc(C(=O)c3ccccc3)c(O)c2)cc1O,> 100 µM,> 100 µM,–,–,–,–
CCc1cc(/C=N/CC/N=C/c2cc(CC)sc2S)c(S)s1,> 100 µM,21 µM,–,–,> 100 µM,6 µM
O=C(O)c1cc(NS(=O)(=O)c2ccc(NCCCN3CCOCC3)c([N+](=O)[O-])c2)cc(C(=O)O)c1,140 µM,100 µM,–,–,–,–
O=C(Nc1ccc(Cc2ccc(NC(=O)c3cccc([N+](=O)[O-])c3)c(C(=O)O)c2)cc1C(=O)O)c1cccc([N+](=O)[O-])c1,–,–,15 µM,13 µM,–,–
COC(=O)c1sccc1NC(=O)c1ccc(C(=O)Nc2ccsc2C(=O)OC)cc1,–,–,> 100 µM,97 µM,–,–
O=C(Nc1ccc(Cc2ccc(O)c(NC(=O)c3ccccc3F)c2)cc1O)c1ccccc1F,–,–,> 100 µM,> 100 µM,205 µM,33 µM
Cc1ccc(NC(=O)C(=O)NCc2ccc(/C=N\NC(=O)C(=O)Nc3cc(Cl)ccc3C)o2)cc1C,> 100 µM,> 100 µM,–,–,510 µM,70 µM
O=C(NCc1ccco1)c1cc(C(=O)NCc2ccco2)cc(C(=O)NCc2ccco2)c1,37 µM,8 µM,–,–,–,–
O=C(NCc1cccc(CNC(=O)C(=O)NCc2ccco2)c1)C(=O)NCc1ccco1,> 100 µM,> 100 µM,–,–,1000 µM,40 µM
CCOC(=O)C(=O)NCc1ccc(/C=C2/N=C(C)C(C(=O)OCC)=C2O)o1,–,–,> 100 µM,> 100 µM,–,–
O=C(O)c1cc(NS(=O)(=O)c2ccc(NCc3ccccc3)c([N+](=O)[O-])c2)cc(C(=O)O)c1,–,–,> 100 µM,66 µM,–,–
O=C(Nc1ccc(Cc2ccc(NC(=O)c3cccs3)c(C(=O)O)c2)cc1C(=O)O)c1cccs1,–,–,63 µM,38 µM,–,–

# Further lines, with some results ahead:
IC50 [1],IC50 [2],IC50 [3],IC50 [4],Structure (SMILES),IC50 [5],IC50 [6]
> 100 µM,> 100 µM,–,–,CCOC(=O)c1cc(C(=O)OCC)c(SCC(=O)Nc2ccc(Br)cc2)nc1O,–,–
–,–,> 100 µM,81 µM,COC(=O)C1=C(O)/C(=C\c2ccc(CNC(=O)C(=O)Nc3ccc(C)cc3)o2)N=C1C,–,–
–,–,> 1000 µM,150 µM,C/C(CC(=O)Nc1c(C)cc(C)cc1C)=N\NC(=O)c1ccc(O)cc1O,–,–
> 100 µM,> 100 µM,–,–,COc1ccc(C(=O)Nc2ccc(Cc3ccc(NC(=O)c4ccc(OC)cc4)c(O)c3)cc2O)cc1,–,–
177 µM,43 µM,–,–,O=C(N/N=C/c1ccc(O)cc1O)c1cc(C2CC2)[nH]n1,–,–
> 100 µM,> 100 µM,–,–,COc1cc(/C=N/NC(=O)c2cc(C3CC3)[nH]n2)ccc1O,–,–
–,–,> 100 µM,> 100 µM,CCN(CC)c1ccc(/C=N/Nc2nonc2N)c(O)c1,–,–
> 100 µM,> 100 µM,–,–,COc1ccc2[nH]c(SCC(=O)Nc3ccc(O)c(C(=O)O)c3)nc2c1,–,–
> 100 µM,> 100 µM,–,–,COC(=O)c1cc(NS(=O)(=O)c2ccc(NCc3cccnc3)c(N)c2)cc(C(=O)OC)c1,–,–
355 µM,300 µM,–,–,COc1ccc(NS(=O)(=O)c2cccc(C(=O)Nc3ccccc3C(=O)O)c2)cc1,–,–
–,–,> 100 µM,> 100 µM,CCOc1ccc2[nH]c(SCC(=O)Nc3cc(C(=O)O)cc(C(=O)O)c3)nc2c1,–,–
